Assay outcomes as filed in PubChem BioAssay.
A selection: hits, their analogues and other compounds. The true share with any hit is near 1.8%.
SUMO1-SIM PPI = modulators of SUMO1 protein-protein interactions, primary screen, biochemical, uHTS | SUMO1 binding to a labelled peptide, TR-FRET, 1 h | inhibition, % at 20 µM | 360,000 tested, 0.33% active; in the data active = inhibition above about 37%
DNMT1 inh = human DNMT1 methyltransferase inhibitors, primary screen, biochemical, molecular beacon, fluorescence, HinP1I cleavage, uHTS. AID 588458, 2011. inhibition (reported as % activation of signal), % at 10 µM. 360,000 tested, 0.83% active. DNA (cytosine-5)-methyltransferase 1 (Homo sapiens), P26358; in the data active = inhibition above about 50%
Target sequence (P26358 504-1616 limits assumed): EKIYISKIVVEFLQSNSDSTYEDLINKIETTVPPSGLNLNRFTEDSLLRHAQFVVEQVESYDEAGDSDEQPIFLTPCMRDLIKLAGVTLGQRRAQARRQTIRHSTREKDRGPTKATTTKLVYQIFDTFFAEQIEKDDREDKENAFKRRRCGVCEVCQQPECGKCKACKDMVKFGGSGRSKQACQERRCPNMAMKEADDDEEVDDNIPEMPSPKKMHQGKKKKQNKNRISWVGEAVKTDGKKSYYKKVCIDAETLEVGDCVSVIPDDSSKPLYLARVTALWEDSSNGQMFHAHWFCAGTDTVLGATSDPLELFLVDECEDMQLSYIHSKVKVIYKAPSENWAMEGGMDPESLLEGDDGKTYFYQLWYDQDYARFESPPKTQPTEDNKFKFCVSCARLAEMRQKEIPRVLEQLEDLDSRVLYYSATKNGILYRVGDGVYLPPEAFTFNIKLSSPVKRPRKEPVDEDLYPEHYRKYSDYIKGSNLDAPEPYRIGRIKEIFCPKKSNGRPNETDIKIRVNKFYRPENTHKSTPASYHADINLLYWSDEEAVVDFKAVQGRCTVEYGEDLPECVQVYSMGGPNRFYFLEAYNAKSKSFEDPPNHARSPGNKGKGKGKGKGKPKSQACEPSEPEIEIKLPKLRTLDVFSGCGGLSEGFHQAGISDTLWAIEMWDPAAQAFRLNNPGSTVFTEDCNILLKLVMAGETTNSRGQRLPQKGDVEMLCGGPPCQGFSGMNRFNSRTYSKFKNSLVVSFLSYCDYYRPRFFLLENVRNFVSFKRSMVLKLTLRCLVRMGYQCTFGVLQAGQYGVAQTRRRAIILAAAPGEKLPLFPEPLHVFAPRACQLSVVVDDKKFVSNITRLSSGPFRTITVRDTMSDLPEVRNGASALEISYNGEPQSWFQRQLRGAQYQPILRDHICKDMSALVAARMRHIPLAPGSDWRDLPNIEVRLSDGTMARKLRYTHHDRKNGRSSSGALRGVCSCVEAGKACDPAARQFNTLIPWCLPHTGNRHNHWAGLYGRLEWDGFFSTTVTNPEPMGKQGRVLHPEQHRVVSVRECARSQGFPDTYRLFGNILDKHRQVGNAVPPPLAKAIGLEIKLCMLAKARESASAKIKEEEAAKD
LMPTP block = LMPTP phosphatase inhibitors, primary screen, biochemical, fluorescence intensity, uHTS. 360,000 tested, 0.22% active. recombinant LMPTP-A, OMFP fluorogenic substrate. Low molecular weight phosphotyrosine protein phosphatase (Homo sapiens), P24666. inhibition, % at 20 µM. AID 651560, 2012;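 active = compounds that cut the enzyme signal by at least half of the control window in the single-dose screen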;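 also: plate controls were DMSO wells with enzyme plus substrate for no effect and substrate without enzyme for full effect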
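Test system: LMPTP-A, protein tyrosine phosphatase of low molecular weight; Input: 0.625 nM enzyme; Incubation: 50 min dark incubation at room temperature; Signal: endpoint fluorescence intensity from OMFP dephosphorylation; Read-out basis: % inhibition versus control wells.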
HKDC1 inhibitor = HKDC1 hexokinase inhibitors, primary screen, biochemical, fluorescence, uHTS | 340,000 tested, 0.16% active | recombinant HKDC1, G6PDH/diaphorase resazurin coupled fluorescence | AID 493160, 2011 | inhibition, % at 20 µM;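 active = inhibition above about 35% when tested at 20 µM, limit read from the data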;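 also: plate controls were DMSO wells with enzyme for no effect and DMSO wells lacking enzyme for full effect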
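test system = in-house recombinant HK5 (HKDC1) enzyme | amount = HKDC1 at 5 µg/mL | control set = DMSO-enzyme wells negative, buffer-substituted wells positive | compound = one dose of 20 µM, 1% DMSO | schedule = reaction time 90 min, room temperature, protected from light | technique = resorufin fluorescence at 613 nm | reagent = glucose with 1 mM ATP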
STEP inh = STEP phosphatase inhibitors, primary screen, biochemical, fluorescence intensity, uHTS; Tyrosine-protein phosphatase non-receptor type 5 (Homo sapiens), P54829; recombinant STEP, OMFP fluorogenic substrate; inhibition, % at 20 µM; 360,000 tested, 0.25% active; AID 588621, 2011;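 active = inhibition at 20 µM, scaled per plate between control wells, above about 37%, limit read from the data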;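 also: 0% = DMSO with enzyme and substrate and 100% = substrate only without enzyme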
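System: STEP (striatal-enriched tyrosine phosphatase) enzyme, cell-free; medium: Bis-Tris pH 6.0 buffer with DTT, detergent; dosing: 20 µM, 1% DMSO; times: reaction 20 min, ambient temperature; detection: fluorescence, 480/540 nm; read-out basis: normalized % inhibition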
Scp-1 inhibitor = Scp-1 phosphatase inhibitors, primary screen, biochemical, colorimetric, uHTS; Recombinant Scp1, phosphopeptide, malachite green phosphate absorbance; Carboxy-terminal domain RNA polymerase II polypeptide A small phosphatase 1 (Homo …; 340,000 tested, 0.88% active; inhibition, % at 20 µM;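 active = inhibition above about 50% at 20 µM, limit read from the data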;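 also: plate controls were DMSO wells with enzyme for no effect and wells lacking enzyme for full effect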
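Times: enzyme reaction 45 min at room temperature, colour 5 min, stabilisation 30 min. Material: SCP-1 catalytic fragment, aa 76-261. Medium: Acidic Tris acetate buffer with magnesium and detergent. Signal: colorimetric free-phosphate detection, absorbance 630 nm. Read-out basis: % inhibition of SCP-1 phosphate liberation. Reagent: Phosphorylated 17-residue peptide substrate.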
Scp1 confirm = Scp-1 phosphatase inhibitors, retest, confirmation, biochemical, colorimetric, single concentration; 2,500 tested, 61% active; shares compounds with Scp-1 inhibitor; recombinant SCP-1 catalytic domain, phosphate release, malachite green absorbance; AID 540281, 2011; inhibition, % at 20 µM;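 also: plate controls were DMSO with enzyme for no effect and buffer wells lacking enzyme for full effect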
MG interference = colorimetric readout interference by compounds, confirmation, artefact control for Scp-1 inhibitor project, biochemical, single concentration | Colorimetric interference counterscreen, malachite green absorbance 630 nm | apparent inhibition (interference), % at 20 µM | AID 540313, 2011 | shares compounds with Scp-1 inhibitor | 2,500 tested, under 10 active;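 also: compounds added after enzyme reaction finished so only phosphate colour detection is probed; plate controls were DMSO wells with completed Scp-1 reaction for no effect and substrate wells lacking enzyme for full effect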
Scp1 DSF = Scp-1 binding by thermal shift, confirmation, orthogonal assay for Scp-1 inhibitor project, biophysical, differential scanning fluorimetry; Recombinant SCP1, Sypro Orange thermal shift Tm; thermal shift relative to vanadate control, % at 40 µM; shares compounds with Scp-1 inhibitor; 1,500 tested, 25% active;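 active = substances whose mean melting-temperature shift, as a percentage of the reference inhibitor's shift, reaches about 5.3%, limit read from the data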;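 also: 0% = Tm of DMSO wells and 100% = Tm with sodium orthovanadate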
* = called active by the depositor; nt = no result given.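 The calls were made as follows, unless noted: active = inhibition of at least 30% at 20 µM; inactive = the rest.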

SMILES	SUMO1-SIM PPI	DNMT1 inh	LMPTP block	HKDC1 inhibitor	STEP inh	Scp-1 inhibitor	Scp1 confirm	MG interference	Scp1 DSF
COC(=O)c1cc2c(n1S(=O)(=O)c1ccc(C)cc1)C(=O)C(=O)c1[nH]cc(C(=O)OCc3ccccc3)c1-2	-4	82*	0	23	1	-3	nt	nt	nt
C/C(=N\NC(=O)c1cc(Br)ccc1O)c1cccc(NC(=O)c2ccccc2F)c1	15	2	4	2	9	86*	79*	-13	5.8*
Cc1cc(=O)oc2cc(OCC(=O)Nc3ccc(CN4CCOCC4)cc3)c(Cl)cc12	4	5	12	-2	-2	-3	nt	nt	nt
CC(c1ccccc1)C(OC(=O)c1cccc([N+](=O)[O-])c1C(=O)O)c1ccccc1 (centres undefined)	-7	2	-4	-4	2	-18	nt	nt	nt
C[n+]1c(/C=C/c2ccc(O)cc2)ccc2ccccc21	-52	-5	3	3	0	51*	-20	-13	nt
CC(C)[C@H](NS(=O)(=O)c1ccccc1)C(=O)Nc1ccccc1N1CCOCC1	-3	-3	0	-9	4	-2	nt	nt	nt
CC1CCCC(C)N1c1nnc(NC(=O)Cn2c(=O)oc3ccccc32)s1 (centres undefined)	3	2	0	1	0	95*	1	-9	nt
O=C(Nc1nc2ccccc2s1)C1CCN(S(=O)(=O)c2cc([N+](=O)[O-])ccc2Cl)CC1	-11	28	7	10	7	68*	64*	-9	11*
c1cc(N2CCOCC2)ccc1-c1ccc2nncn2c1	-38	8	-1	nt	2	nt	nt	nt	nt
CCOC(=O)c1sc(NC(=O)C2C3C=CC(C3)C2C(=O)O)nc1C (centres undefined)	-2	24	-1	-9	22	54*	42*	-11	-1
O=C(Nc1ccccc1C(=O)N1CCCCCC1)c1ccccc1	-4	2	-1	-7	1	58*	-24	-21	nt
Cc1ccc2[nH]c3nc(N/N=C/c4cccc(O)c4)nnc3c2c1	10	40	0	-8	1	11	nt	nt	nt
CC(=O)Nc1nc2c(ccc3ccccc32)s1	6	-4	-1	-3	-2	72*	6	-8	nt
O=C(CSc1nnc(CNC(=O)c2c(F)cccc2F)o1)NCc1ccco1	6	10	2	-4	2	68*	33*	3	-22
CCCCN(C(=O)COC(=O)c1ccc(C=O)cc1)c1c(N)n(CCC)c(=O)[nH]c1=O	-6	2	-1	-2	-2	0	nt	nt	nt
CCOc1ccc(S(=O)(=O)Nc2ccc(O)c(Sc3ncn[nH]3)c2)cc1	1	5	0	5	1	-3	nt	nt	nt
